Source: PubChem BioAssay
Compounds with a hit are over-represented: about 3% of the library has one in this group of screens.
PLCb3 inh: inhibitors of human phospholipase C beta3 | actives 0.18% (n = 370,000) | inhibition, % at 12.2 µM | Q01970 | Purified PLC-beta3, fluorogenic substrate, fluorescence; in the data active means inhibition above about 11%;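 further: 0% = median of compound wells on plate and 100% = full blocker control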
KLK7 zymogen act: activators of human kallikrein-7 zymogen | purified proKLK7, EDANS-DABCYL substrate fluorescence; 100% is mature enzyme control, 0% vehicle | actives 0.9% (n = 370,000) | activation, % at 7 µM;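 active means activation above the mean of all tested compounds plus 3 SD, computed per campaign excluding outliers beyond control limits, cut at about 13% in these data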
Target sequence (P49862 whole entry, looked up): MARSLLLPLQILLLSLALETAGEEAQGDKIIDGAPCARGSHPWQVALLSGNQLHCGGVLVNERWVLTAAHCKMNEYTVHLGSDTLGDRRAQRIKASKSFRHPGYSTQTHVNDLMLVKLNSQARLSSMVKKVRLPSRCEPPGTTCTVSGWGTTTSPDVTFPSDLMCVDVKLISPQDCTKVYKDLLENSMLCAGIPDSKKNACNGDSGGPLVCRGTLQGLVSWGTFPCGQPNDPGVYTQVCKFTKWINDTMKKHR
PLCg1 inh: inhibitors of human phospholipase C gamma1; inhibition, % at 12.2 µM; actives 0.84% (n = 370,000); purified PLC-gamma1, fluorogenic substrate, fluorescence; AID 720700; in the data active means inhibition above about 9.5%
DDE Tn7 FP inh: disrupts Tn7 cyclic peptide binding to fibrin D-Dimer-E complex. FP displacement of FITC-Tn7 peptide from fibrin DD(E); 0% = median of compound wells per plate. inhibition, % at 8.3 µM. actives 0.13% (n = 370,000);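 active means inhibition above the mean of compounds falling within the control limits plus 3 SD of them, cut at about 14% in these data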;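 further: 0% = plate median of compound wells and 100% = 10 µM Aha-Tn7 peptide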
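Test system – human fibrin DD(E) · Times – 10 min preincubation, 3 h with tracer, room temperature · Detection – fluorescence polarization of the labelled Tn7 tracer · Measure – percent inhibition normalized to high-control wells · Benchmarks – high control wells with 10 µM unlabelled Aha-Tn7 peptide (full inhibition) · Repeats – singlicate testing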
DDE Tn6 FP inh: inhibitors of Tn6 peptide binding to human fibrin DD(E); P02675; Fibrin DD(E) TRITC-Tn6 fluorescence polarization displacement; inhibition, % at 8.3 µM; actives 0.21% (n = 370,000);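 active means inhibition above a per-campaign cutoff: mean of compounds within control limits plus 3 SD, cut at about 15% in these data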;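 further: 0% = median of all compound wells on the plate and 100% = blocking peptide control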
CendR NRP1 mod: NRP-1/CendR interaction modulation | O14786 | FAM-RPARPAR peptide binding to NRP-1, fluorescence polarization | inhibition, % at 25 µM | actives 0.85% (n = 360,000) | AID 602438;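 active means inhibition or corrected inhibition above about 18%, plus a signal ratio from 0.5 to 1.5, limit read from the data, passing the limit was not always enough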
Active calls of the source: *.

CC(C)[C@H](N)C(=O)N1CCC[C@@H]1C(=O)N1CCC2CCN(S(=O)(=O)c3ccccc3)CC21 (stereo partly specified) was read as PLCb3 inh 0, KLK7 zymogen act 0, PLCg1 inh 0, DDE Tn7 FP inh 3 and DDE Tn6 FP inh 2.
For Cn1c(-c2ccc([N+](=O)[O-])cc2)nc2ccccc21 the results were PLCb3 inh 5, KLK7 zymogen act -1, PLCg1 inh 6, DDE Tn7 FP inh -8, DDE Tn6 FP inh 1 and CendR NRP1 mod 12.
Cc1cccc(Cn2cc(CN3CC(N(C)CCCOC(=O)c4cc(C)cc(C)c4)CS3(=O)=O)nn2)c1 (stereo unspecified) was read as PLCb3 inh -4, KLK7 zymogen act 1, PLCg1 inh 1, DDE Tn7 FP inh 6 and DDE Tn6 FP inh 2.
For O=C(c1ccccc1)N1CCOC12CCN(c1ncc(C(F)(F)F)cc1Cl)CC2 the results were PLCb3 inh -3, KLK7 zymogen act 0, PLCg1 inh 1, DDE Tn7 FP inh -1, DDE Tn6 FP inh -1 and CendR NRP1 mod 17.
Screening COC(=O)[C@]12C[C@H](CC(=O)N3CCCC3)C(=O)N(Cc3ccc(Cl)cc3Cl)C1=C[C@H](C(C)(C)C)O[C@@H]2C returned PLCb3 inh 4, KLK7 zymogen act 0, PLCg1 inh 3, DDE Tn7 FP inh 0 and DDE Tn6 FP inh 1.
Screening Cn1cnc2cc(NC(=O)c3ccco3)ccc21 returned PLCb3 inh 2, KLK7 zymogen act 1, PLCg1 inh 1, DDE Tn7 FP inh 2, DDE Tn6 FP inh 1 and CendR NRP1 mod 24*.
For CNC(=O)C(C)Sc1ccc(S(=O)(=O)N2CCOCC2)cn1 (stereo unspecified) the results were PLCb3 inh -5, KLK7 zymogen act 0, PLCg1 inh 0, DDE Tn7 FP inh 6, DDE Tn6 FP inh -6 and CendR NRP1 mod 22*.
For CC(C)=CCC/C(C)=C/CN1CC(=O)N2[C@H](C[C@@]3(n4ccc5ccccc54)c4ccccc4N(S(=O)(=O)c4ccccc4)[C@@H]23)C1=O the results were PLCb3 inh 1, KLK7 zymogen act 0, PLCg1 inh 0, DDE Tn7 FP inh -11 and DDE Tn6 FP inh -4.
C=CC(=O)NC1CCCCN(CC)C1=O (stereo unspecified) was read as PLCb3 inh -4, KLK7 zymogen act 0, PLCg1 inh 4, DDE Tn7 FP inh -6 and DDE Tn6 FP inh -5.
CN(C)S(=O)(=O)c1cccc(C(=O)N/N=C\c2ccc(-c3ccccn3)cc2)c1 was read as PLCb3 inh -6, KLK7 zymogen act 2, PLCg1 inh -2, DDE Tn7 FP inh -3 and DDE Tn6 FP inh 0.
For CCOCc1nnc(NC(=O)c2c(OC)cccc2OC)s1 the results were PLCb3 inh -21, KLK7 zymogen act 0, PLCg1 inh -1, DDE Tn7 FP inh 1, DDE Tn6 FP inh 3 and CendR NRP1 mod 20*.
Cn1c(=O)c2c(-c3ccccc3)n(-c3ccc(N)cc3)cc2n(C)c1=O was read as PLCb3 inh -34, KLK7 zymogen act 3, PLCg1 inh -19, DDE Tn7 FP inh -6, DDE Tn6 FP inh 12 and CendR NRP1 mod 37*.
For O=[N+]([O-])c1cccc(C=Nc2cc3c(cc2Br)OCCO3)c1 the results were PLCb3 inh 2, KLK7 zymogen act -1, PLCg1 inh 2, DDE Tn7 FP inh -1, DDE Tn6 FP inh -4 and CendR NRP1 mod 27*.
COCCn1c(SCC(=O)c2ccc(F)cc2)nnc1C(C)C was read as PLCb3 inh 0, KLK7 zymogen act 0, PLCg1 inh 2, DDE Tn7 FP inh -3, DDE Tn6 FP inh -3 and CendR NRP1 mod 24*.
For COCCCNC(=O)C[C@H]1C[C@@]2(C(=O)OC)C(=C[C@H](C3CCCC3)O[C@@H]2C)N(Cc2ccc(Cl)cc2Cl)C1=O the results were PLCb3 inh 0, KLK7 zymogen act 0, PLCg1 inh -1, DDE Tn7 FP inh -7 and DDE Tn6 FP inh -3.
`CC(C)(C)C(C(=O)NC1CCCC1)N1CCN(c2ncccc2C#N)CC1` (stereo unspecified) gave PLCb3 inh -18, KLK7 zymogen act 4, PLCg1 inh -11, DDE Tn7 FP inh -4, DDE Tn6 FP inh 0 and CendR NRP1 mod 30*.
CCCCn1nc2cc(C(=O)NCc3cc(C(F)(F)F)cc(C(F)(F)F)c3)ccc2c1OC was read as PLCb3 inh -78, KLK7 zymogen act 0, PLCg1 inh -73, DDE Tn7 FP inh 2, DDE Tn6 FP inh -2 and CendR NRP1 mod 27*.
CC(NC(=O)/C(C#N)=C/c1cn[nH]c1-c1ccccc1)c1ccccc1 (stereo unspecified) was read as PLCb3 inh -2, KLK7 zymogen act 0, PLCg1 inh 3, DDE Tn7 FP inh -2, DDE Tn6 FP inh -7 and CendR NRP1 mod 0.
Screening Cc1ccccc1C(=O)N1CCN(C(=O)C(=O)c2cccc(C(F)(F)F)c2)CC1 returned PLCb3 inh 4, KLK7 zymogen act 0, PLCg1 inh 1, DDE Tn7 FP inh -5 and DDE Tn6 FP inh 4.
O=S(=O)(c1cccs1)N1CCCCC1 was read as PLCb3 inh 5, KLK7 zymogen act 1, PLCg1 inh 2, DDE Tn7 FP inh -4, DDE Tn6 FP inh -4 and CendR NRP1 mod 35*.
CCCCOC(=O)CCn1c(=S)oc2ccccc21 was read as PLCb3 inh -1, KLK7 zymogen act 0, PLCg1 inh 1, DDE Tn7 FP inh 2, DDE Tn6 FP inh 8 and CendR NRP1 mod 53*.
For O=C(COc1ccc2ccccc2c1)N/N=C/c1ccccn1 the results were PLCb3 inh -2, KLK7 zymogen act 0, PLCg1 inh 2, DDE Tn7 FP inh 4, DDE Tn6 FP inh 2 and CendR NRP1 mod 37*.
Screening COc1ccccc1-c1nnc(SCC(=O)NC2CCS(=O)(=O)C2)n1N (stereo unspecified) returned PLCb3 inh -1, KLK7 zymogen act 0, PLCg1 inh 2, DDE Tn7 FP inh 1, DDE Tn6 FP inh 0 and CendR NRP1 mod 22*.
Screening O=C(CSc1ccccn1)N/N=C/C=C/c1ccccc1 returned PLCb3 inh 0, KLK7 zymogen act 0, PLCg1 inh 0, DDE Tn7 FP inh 8, DDE Tn6 FP inh -6 and CendR NRP1 mod 22*.
Screening COc1ccccc1OCC(=O)NNC(=O)CSC(=S)N1CCCC1 returned PLCb3 inh 3, KLK7 zymogen act 0, PLCg1 inh 3, DDE Tn7 FP inh 2, DDE Tn6 FP inh -1 and CendR NRP1 mod 24*.
For O=C1C2C3C=CC(C3)C2C(=O)N1c1ccc(-c2nc(-c3ccccc3)nc3ccccc23)cc1 (stereo unspecified) the results were PLCb3 inh -1, KLK7 zymogen act 0, PLCg1 inh 3, DDE Tn7 FP inh 1 and DDE Tn6 FP inh 4.
Cc1ccc2c(c1)NC(=O)C(CC(=O)NCCCN1CCCCC1)O2 (stereo unspecified) was read as PLCb3 inh -1, KLK7 zymogen act 0, PLCg1 inh -1, DDE Tn7 FP inh 4, DDE Tn6 FP inh 8 and CendR NRP1 mod 2.
